From ChEMBL document CHEMBL2380292, “Discovery of SAR184841, a potent and long-lasting inhibitor of 11β-hydroxysteroid dehydrogenase type 1, active in a physiopathological animal model of T2D” (Bioorg Med Chem Lett, 2013)

Experiments:
[1] = system: Mus musculus; test: Antidiabetic activity in diet induced obese C57Bl/6J mouse assessed as plasma cholesterol level at 1 mg/kg, po qd administered for 4 weeks (reference value: 154.3 +/- 8.6 mg/dL); format: functional
[2] = system: Mus musculus; test: Antidiabetic activity in diet induced obese C57Bl/6J mouse assessed as liver triglyceride level at 3 mg/kg, po qd administered for 4 weeks (reference value: 210.5 +/- 15.4 mg/g); format: functional
[3] = Induction of cytochrome P450 (unknown origin); format: ADME; conditions: human
[4] = Permeability across human Caco2 cells; format: ADME, cell-based; conditions: Caco-2, read-out: permeability
How it was run: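 Permeability was measured with the compound alone and in the presence of the P-gp inhibitor elacridar, and expressed in 10^-7 cm/s.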

[5] = system: Mus musculus; test: Ex vivo inhibition of 11beta-HSD1 in C57Bl/6J mouse subcutaneous fat at 30 mg/kg, po after 16 hrs; format: functional
How it was run: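 Mice given a single oral dose as a suspension in Tween 80/0.6% methylcellulose (0.5/99.5, v/v) at 10 mL/kg. At 2 h or 16 h post-dose, animals were killed by cervical dislocation and 50 mg liver and 200 mg subcutaneous fat were taken for 11β-HSD1 activity. Reactions were stopped with HCl 1 N/methanol (1/1). 3H-cortisone and 3H-cortisol were quantified by HPLC with flow scintillation detection.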

[6] = system: Mus musculus; test: Antidiabetic activity in diet induced obese C57Bl/6J mouse assessed as plasma leptin level at 3 mg/kg, po qd administered for 4 weeks (reference value: 22.5 +/- 2.4 ng/mL); format: functional
[7] = system: Mus musculus; test: Antidiabetic activity in diet induced obese C57Bl/6J mouse assessed as liver triglyceride level at 10 mg/kg, po qd administered for 4 weeks (reference value: 210.5 +/- 15.4 mg/g); format: functional
[8] = system: Mus musculus; test: Antidiabetic activity in diet induced obese C57Bl/6J mouse assessed as plasma triglyceride level at 10 mg/kg, po qd administered for 4 weeks (reference value: 36.2 +/- 2.1 […]); format: functional
[9] = system: Mus musculus; test: Antidiabetic activity in diet induced obese C57Bl/6J mouse assessed as plasma triglyceride level at 1 mg/kg, po qd administered for 4 weeks (reference value: 36.2 +/- 2.1 […]); format: functional
[10] = in vivo; conditions: rat, brain, po, 10 mg/kg
[11] = system: Mus musculus; test: Antidiabetic activity in diet induced obese C57Bl/6J mouse assessed as plasma leptin level at 10 mg/kg, po qd administered for 4 weeks (reference value: 22.5 +/- 2.4 ng/mL); format: functional
[12] = species on record: Xenopus laevis; test: Toxicity in Xenopus laevis by teratogenicity assay; format: organism-based; conditions: in vivo
[13] = system: Salmonella typhimurium; test: Genotoxicity in Salmonella typhimurium by Ames test; format: toxicity, organism-based; conditions: salmonella enterica subsp. enterica serovar typhimurium
[14] = biological target: T1, 11-beta-hydroxysteroid dehydrogenase type 2 (Homo sapiens, UniProt P80365); test: Inhibition of human 11beta-HSD2
T1 sequence (P80365 whole entry): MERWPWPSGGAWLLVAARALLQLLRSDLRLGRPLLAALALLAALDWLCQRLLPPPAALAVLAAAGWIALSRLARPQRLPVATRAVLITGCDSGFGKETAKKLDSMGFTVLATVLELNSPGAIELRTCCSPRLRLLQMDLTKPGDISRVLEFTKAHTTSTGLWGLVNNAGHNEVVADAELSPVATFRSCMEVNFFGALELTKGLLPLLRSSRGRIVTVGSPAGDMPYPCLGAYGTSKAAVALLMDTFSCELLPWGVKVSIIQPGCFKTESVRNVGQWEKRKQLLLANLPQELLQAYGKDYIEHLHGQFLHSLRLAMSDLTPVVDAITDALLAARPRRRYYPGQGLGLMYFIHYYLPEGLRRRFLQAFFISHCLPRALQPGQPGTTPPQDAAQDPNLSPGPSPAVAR

[15] = system: Liver microsomes; test: Metabolic stability in rat liver microsomes; format: ADME, Microsome
[16] = system: Liver; test: Metabolic stability in mouse liver microsomes; format: ADME, Microsome
[17] = system: Mus musculus; test: Antidiabetic activity in diet induced obese C57Bl/6J mouse assessed as plasma triglyceride level at 3 mg/kg, po qd administered for 4 weeks (reference value: 36.2 +/- 2.1 […]); format: functional
[18] = in vivo; conditions: rat, liver, po, 10 mg/kg
[19] = Plasma clearance in rat at 3 mg/kg, iv and 10 mg/kg, po; format: ADME, organism-based
[20] = system: Mus musculus; test: Inhibition of 11beta-HSD1 in mouse adipose tissue at 3 mg/kg, po after 7 hrs; format: functional
How it was run: (§1)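 Pharmacodynamic study in mice: single oral 3 mg/kg dose, with liver and fat 11β-HSD1 activity followed over 24 h post-dosing.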

[21] = system: Mus musculus; test: Antidiabetic activity in diet induced obese C57Bl/6J mouse assessed as plasma glucose level at 10 mg/kg, po qd administered for 4 weeks (reference value: 297 +/- 15 mg/dL); format: functional
[22] = system: Mus musculus; test: Inhibition of 11beta-HSD1 in mouse liver at 3 mg/kg, po after 24 hrs; format: functional; how it was run: as §1
[23] = system: Mus musculus; test: Antidiabetic activity in po dosed C57Bl/6J mouse assessed as reduction in plasma glucose level administered for 4 weeks; format: functional, organism-based
[24] = system: Mus musculus; test: Antidiabetic activity in diet induced obese C57Bl/6J mouse assessed as plasma cholesterol level at 3 mg/kg, po qd administered for 4 weeks (reference value: 154.3 +/- 8.6 mg/dL); format: functional
[25] = in vivo; conditions: rat, adipose tissue, po, 10 mg/kg
[26] = system: Mus musculus; test: Inhibition of 11beta-HSD1 in mouse adipose tissue at 3 mg/kg, po after 24 hrs; format: functional; how it was run: as §1
[27] = system: Mus musculus; test: Antidiabetic activity in diet induced obese C57Bl/6J mouse assessed as plasma glucose level at 3 mg/kg, po qd administered for 4 weeks (reference value: 297 +/- 15 mg/dL); format: functional
[28] = system: Mus musculus; test: Hepatotoxicity in C57Bl/6J mouse assessed as alteration of liver function biomarkers at 1 to 10 mg/kg, po after 4 weeks; format: toxicity, organism-based; design: dose 1-10 mg/kg, route oral; conditions: in vivo, 672 h
[29] = system: Mus musculus; test: Antidiabetic activity in diet induced obese C57Bl/6J mouse assessed as increase of glucose tolerance at 10 mg/kg, po after 3 weeks by oral glucose tolerance test; format: functional
[30] = Plasma concentration in C57Bl/6J mouse at 10 mg/kg, po 22 hrs post last dose; format: ADME, organism-based; design: dose 10 mg/kg, route oral
How it was run: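 C57Bl/6J mice, 20 weeks old, kept on a high-fat/high-fructose diet (diet-induced obese), were dosed orally once daily for 4 weeks at 1, 3 or 10 mg/kg/day in methylcellulose-Tween 80 vehicle. Lean and obese vehicle-treated controls were included, with n = 9–10 per group. Food intake and body weight were followed. Plasma drug levels were taken at study end, about 22 h after the last dose.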

[31] = system: Mus musculus; test: Antidiabetic activity in diet induced obese C57Bl/6J mouse assessed as plasma cholesterol level at 10 mg/kg, po qd administered for 4 weeks (reference value: 154.3 +/- 8.6 mg/dL); format: functional
[32] = Volume of distribution at steady state in rat at 3 mg/kg, iv and 10 mg/kg, po; format: ADME, organism-based; conditions: in vivo, read-out: Vdss
[33] = AUC (0 to infinity) in rat plasma at 10 mg/kg, po; format: ADME, organism-based; design: time infinity, dose 10 mg/kg, route oral

## CC(C)(C)N1CCN(c2ccc(N3CCN(C(=O)N[C@H]4C5CC6CC4C[C@](C(N)=O)(C6)C5)c4ccccc43)nc2)CC1
[1]
  Activity: 127.7 mg/dL
[2]
  Activity: 142.8 mg/g
[3]
  Activity: Not Active
[4]
  Papp: 0.3 ×10⁻⁶ cm/s
[5]
  inhibition in vivo at 30 mg/kg: 60%
[6]
  Activity: 12.5 ng/mL
[7]
  Activity: 129.1 mg/g
[8]
  Activity: 35 mg/mL
[9]
  Activity: 33.8 mg/mL
[10]
  Kp: 0.14
[11]
  Activity: 12.5 ng/mL
[12]
  Activity: Non-toxic
[13]
  Activity: Non-toxic
[14]
  IC50: 4 µM
[15]
  Stability: 15%
[16]
  Stability: 13%
[17]
  Activity: 38.4 mg/mL
[18]
  Kp: 224
[19]
  clearance: 86.7 mL/min/kg
[20]
  inhibition in vivo at 3 mg/kg: > 90%
[21]
  Activity: 224.6 mg/dL
[22]
  inhibition in vivo at 3 mg/kg: 60%
[23]
  Activity: Dose-dependent effect
[24]
  Activity: 125.1 mg/dL
[25]
  Kp: 2.2
[26]
  inhibition in vivo at 3 mg/kg: 40%
[27]
  Activity: 251 mg/dL
[28]
  Activity: Non-toxic
[29]
  Activity: -23%
[30]
  concentration at 22 h: 2.6 nM
[31]
  Activity: 123.6 mg/dL
[32]
  Vd: 14 L/kg
[33]
  AUC(0-inf): 580 ng·h/mL
